Data on one molecule can be found in ChEMBL document CHEMBL5370586 (J Nat Prod, 2023).

The subject of data set [1] is PC-3. Briefly: Antiproliferative activity against human PC3 cells assessed as reduction in cell viability incubated for 72 hrs in serum deprivation condition by MTT assay. The format is functional, cell-based. As to conditions: PC-3, 72 h. The method, boiled down:
(§1)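 Cells seeded at 1 × 10^3 (DU145, PC-3), 6 × 10^3 (LNCaP), 2 × 10^3 (PWR-1E) or 4.5 × 10^3 (RWPE-1) per well and left to adhere 24 h. CBD (0–100 μM) then given for 72 h in serum-free medium. MTT added for 3 h at 37 °C, formazan dissolved in DMSO, absorbance read at 570 nm. Viability is % of vehicle; IC50 by nonlinear regression; at least three independent experiments.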
Background: Formazan colour is commonly taken as a measure of viable cells.

The subject of the next data set is LNCaP. Description: Antiproliferative activity against human LNCaP cells assessed as reduction in cell viability incubated for 72 hrs in serum deprivation condition by MTT assay. The format is functional, cell-based. The method, boiled down:
as §1

Data set [2] deals with DU-145. Description: Antiproliferative activity against human DU-145 cells assessed as reduction in cell confluency at 5 to 10 uM measured after 72 hrs by Hoechst 33342 staining based high content imaging fluorescence microscopic analysis. It is filed as functional. As to conditions: dose 5-10 µM. An outline of the steps:
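DU145 or PC-3 cells seeded at 2 × 10^3 per well and given CBD at 1, 5 or 10 μM with serum for 72 h; staurosporine as positive control. Stained 30 min with Hoechst 33342 (1:5000), YO-PRO-1 (1:1000) and PI (1:1000). High-content imaging with a 63× water objective. Hoechst gave confluency, nucleus area and circularity; YO-PRO/PI gave healthy, early and late apoptotic fractions.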

Data set [3] has as its system PC-3. Description: Inhibition of cell invasion in human PC-3 cells incubated for 48 hrs by crystal violet staining based microscopic analysis relative to control. It is filed as functional.
Data set [4] concerns DU-145. Briefly: Antiproliferative activity against human DU-145 cells assessed as reduction in cell viability incubated for 72 hrs in presence of SR144528 by MTT assay. The format is functional, cell-based. An outline of the steps:
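DU145 or PC-3 cells pretreated 1 h with SR141716 (CB1 antagonist), SR144528 (CB2 antagonist), capsazepine (TRPV1 antagonist) or LPI (GPR55 agonist), then given CBD for 72 h. MTT read-out as % of vehicle. Compared with CBD alone by t-test; at least three independent experiments.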

Data set [5] concerns DU-145. Briefly: Induction of cell cycle arrest in human DU-145 cells assessed as arrest in G1/S phase by measuring reduction in CDK4 protein expression at IC50 concentration incubated for 48 hrs by Western blotting analysis. It is filed as functional, cell-based. The method, boiled down: (§2)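 DU145 or PC-3 cells seeded at 5 × 10^4 per well and given CBD for 48 h. Lysed in ice-cold RIPA with protease/phosphatase inhibitor; 40 μg protein per lane, SDS-PAGE, PVDF transfer, milk block. Primary antibodies overnight at 4 °C, then HRP secondary 1 h at room temperature, chemiluminescence. Densitometry normalised to loading control, then to vehicle; at least three experiments.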
A general note: In western blotting, separated proteins are transferred to a membrane and probed.

Data set [6] concerns PC-3. Description: Induction of cell cycle arrest in human PC-3 cells assessed as arrest in G1/S phase by measuring reduction in cyclin D3 protein expression at IC50 concentration incubated for 48 hrs by Western blotting analysis relative to control. It is filed as functional, cell-based. An outline of the steps:
as §2

The subject of data set [7] is DU-145. Briefly: Induction of cell cycle arrest in human DU-145 cells assessed as arrest in G2/M phase by measuring reduction in CDK1 protein expression at IC50 concentration incubated for 48 hrs by Western blotting analysis. The format is functional, cell-based. The method, boiled down: as §2
In data set [8] the test system is PC-3. Description: Induction of cell cycle arrest in human PC-3 cells assessed as arrest in G2/M phase by measuring reduction in CDK1 protein expression at IC50 concentration incubated for 48 hrs by Western blotting analysis. It is filed as functional, cell-based. The method, boiled down:
as §2

Another data set concerns PWR-1E. Description: Induction of cell death in human PWR-1E cells assessed as reduction in nucleus area at 1 to 10 uM incubated for 72 hrs by Hoechst 33342 staining based high-content fluorescence microscopy. It is filed as toxicity. The settings on record: dose 1-10 µM.
Data set [9] relates to PC-3. Description: Anti-invasive activity against human PC-3 cells assessed as reduction in MMP-1 protein secretion incubated for 48 hrs by ELISA analysis. It is filed as functional, cell-based.
Data set [10] has as its system PC-3. Briefly: Anti-invasive activity against human PC-3 cells assessed as reduction in MMP-9 protein secretion incubated for 48 hrs by ELISA analysis. The format is functional, cell-based. A general note: ELISA stands for enzyme-linked immunosorbent assay.
For data set [11], the system named is PC-3. Briefly: Anti-invasive activity against human PC-3 cells assessed as increase in E-cadherin protein expression incubated for 48 hrs by Western blotting analysis. The format is functional.

The source made the active and inactive calls. The rule behind the calls is not given here. A value given as a limit tells only on which side of the number the result lay.

In general, IC50 refers to the concentration that inhibits the measured activity by half. `C=C(C)[C@@H]1CCC(C)=C[C@H]1c1c(O)cc(CCCCC)cc1O` [CANNABIDIOL]: the IC50 amounted to 2900 nM in the data set with PC-3 [1] and 2600 nM in the data set with LNCaP. Besides, the result with DU-145 [2], in the data set with DU-145 [4], in the data set with DU-145 [5], in the data set with PC-3 [6], in the data set on DU-145 [7] and in the data set with PC-3 [8] was Active. Besides, the “inhibition (INH)” value with PC-3 [3] is recorded as approximately 30%. Moreover, the values for the Activity entry in the data set with PWR-1E and with PC-3 [11] were “Toxic” and more than 2, respectively. Moreover, the outcome in the data set on PC-3 [9] and with PC-3 [10] was inactive.
